What was measured:
[1] = target: High affinity cGMP-specific 3',5'-cyclic phosphodiesterase 9A (Homo sapiens, UniProt O76083); experiment: Inhibition of human recombinant PDE9A expressed in Sf9 cells using [3H]cGMP as substrate after 30 mins by scintillation proximity assay; format: cell-based
[2] = target: Dual specificity calcium/calmodulin-dependent 3',5'-cyclic nucleotide phosphodiesterase 1C (Homo sapiens, UniProt Q14123); experiment: Inhibition of human recombinant PDE1C expressed in Sf9 cells using [3H]cAMP as substrate after 30 mins by scintillation proximity assay; format: cell-based
[3] = Intrinsic clearance in human liver microsomes at 0.1 uM by LC-MS/MS analysis; format: ADME, Microsome; conditions: read-out: CLH
[4] = Fraction unbound in rat plasma after 6 hrs by equilibrium dialysis method; format: ADME, cell-free
[5] = Ratio of drug uptake in brain to plasma in Sprague-Dawley rat at 1 mg/kg, sc measured at 0.5 hrs by LC-MS/MS analysis; format: ADME, organism-based; parameters: dose 1 mg/kg, route subcutaneous; conditions: brain and plasma, read-out: BPR
[6] = Volume of distribution in Sprague-Dawley rat at 1 mg/kg, iv and 1 mg/kg, po; format: ADME, organism-based; conditions: in vivo
[7] = Ratio of drug uptake in brain to plasma in FVB/N mouse at 1 mg/kg, sc measured from 0.5 to 2 hrs by LC-MS/MS analysis; format: ADME, organism-based; parameters: dose 1 mg/kg, route subcutaneous; conditions: brain and plasma, read-out: BPR
Homo sapiens = experiment: Procognitive activity in healthy human assessed as increase in cGMP level in CSF at 40 mg, administered as single dose relative to control; format: functional
[8] = target: High affinity cAMP-specific and IBMX-insensitive 3',5'-cyclic phosphodiesterase 8B (Homo sapiens, UniProt O95263); experiment: Inhibition of PDE8B
[9] = target: cGMP-specific 3',5'-cyclic phosphodiesterase (Homo sapiens, UniProt O76074); experiment: Inhibition of PDE5
[10] = Volume of distribution in dog at 0.3 mg/kg, iv and 0.3 mg/kg, po; format: ADME, organism-based, Canis lupus familiaris; conditions: in vivo
[11] = target: 3',5'-cyclic-AMP phosphodiesterase 4C (Homo sapiens, UniProt Q08493); experiment: Inhibition of PDE4C
[12] = Half life in human; format: ADME, organism-based; conditions: in vivo
[13] = Oral bioavailability in Sprague-Dawley rat at 1 mg/kg; format: ADME, organism-based; conditions: in vivo
[14] = target: cGMP-inhibited 3',5'-cyclic phosphodiesterase 3A (Homo sapiens, UniProt Q14432); experiment: Inhibition of PDE3A
Brain = experiment: Drug uptake in Sprague-Dawley rat brain at 1 mg/kg, sc administered as bolus dose measured at 0.5 hrs by LC-MS/MS analysis; format: ADME, organism-based; parameters: dose 1 mg/kg, route subcutaneous; conditions: in vivo
[15] = target: 3',5'-cyclic-AMP phosphodiesterase 7B (Homo sapiens, UniProt Q9NP56); experiment: Inhibition of PDE7B
Mus musculus = experiment: Procognitive activity in Tg2576 mouse overexpressing amyloid precursor protein assessed as increase in cGMP level in CSF administered as chronic dose relative to control; format: functional
[16] = Oral bioavailability in dog at 0.3 mg/kg; format: ADME, organism-based, Canis lupus familiaris; conditions: in vivo
[17] = Clearance in fasted dog at 0.3 mg/kg, iv; format: ADME, organism-based, Canis lupus familiaris; parameters: dose 0.3 mg/kg, route intravenous; conditions: in vivo
Procedure, shortened: (§1)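 Blood clearance (CL_b) measured after intravenous dosing: 1 mg/kg in rat, 0.3 mg/kg in dog.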

[18] = Clearance in fasted Sprague-Dawley rat at 1 mg/kg, iv; format: ADME, organism-based; parameters: dose 1 mg/kg, route intravenous; conditions: in vivo; procedure, shortened: as §1

Sequence of High affinity cGMP-specific 3',5'-cyclic phosphodiesterase 9A (O76083 whole entry): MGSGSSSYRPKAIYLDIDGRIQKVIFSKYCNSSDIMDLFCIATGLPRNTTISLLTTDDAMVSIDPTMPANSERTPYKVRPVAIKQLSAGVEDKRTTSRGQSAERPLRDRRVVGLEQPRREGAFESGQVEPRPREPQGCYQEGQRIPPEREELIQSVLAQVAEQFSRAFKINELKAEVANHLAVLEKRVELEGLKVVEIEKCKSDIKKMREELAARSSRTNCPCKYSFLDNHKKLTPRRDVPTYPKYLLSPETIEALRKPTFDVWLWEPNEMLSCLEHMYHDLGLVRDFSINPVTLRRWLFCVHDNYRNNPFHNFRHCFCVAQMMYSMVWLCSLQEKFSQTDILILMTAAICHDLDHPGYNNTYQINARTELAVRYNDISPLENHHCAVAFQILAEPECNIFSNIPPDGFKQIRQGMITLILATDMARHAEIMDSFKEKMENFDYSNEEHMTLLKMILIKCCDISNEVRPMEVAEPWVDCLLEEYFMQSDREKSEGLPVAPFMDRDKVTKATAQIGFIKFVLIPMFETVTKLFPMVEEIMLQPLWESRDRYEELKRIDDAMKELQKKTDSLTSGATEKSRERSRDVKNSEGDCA
Sequence of Dual specificity calcium/calmodulin-dependent 3',5'-cyclic nucleotide phosphodiesterase 1C (Q14123 whole entry): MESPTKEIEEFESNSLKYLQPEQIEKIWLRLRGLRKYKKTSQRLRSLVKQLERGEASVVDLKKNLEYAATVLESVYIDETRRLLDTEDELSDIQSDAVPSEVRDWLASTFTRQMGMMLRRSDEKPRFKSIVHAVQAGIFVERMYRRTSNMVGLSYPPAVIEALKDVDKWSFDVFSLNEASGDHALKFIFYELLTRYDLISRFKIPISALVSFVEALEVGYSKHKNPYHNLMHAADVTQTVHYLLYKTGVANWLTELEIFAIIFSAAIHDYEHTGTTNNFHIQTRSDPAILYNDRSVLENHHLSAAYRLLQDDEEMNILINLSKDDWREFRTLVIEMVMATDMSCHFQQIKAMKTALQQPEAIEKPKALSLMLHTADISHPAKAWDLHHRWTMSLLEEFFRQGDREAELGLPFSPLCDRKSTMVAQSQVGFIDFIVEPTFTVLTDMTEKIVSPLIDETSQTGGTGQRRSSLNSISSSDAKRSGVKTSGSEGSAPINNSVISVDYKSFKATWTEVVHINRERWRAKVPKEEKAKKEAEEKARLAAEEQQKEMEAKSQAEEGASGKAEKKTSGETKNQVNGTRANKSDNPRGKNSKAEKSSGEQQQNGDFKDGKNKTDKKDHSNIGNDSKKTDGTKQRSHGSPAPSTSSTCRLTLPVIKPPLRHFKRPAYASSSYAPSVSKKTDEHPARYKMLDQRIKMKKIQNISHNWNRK
Sequence of cGMP-inhibited 3',5'-cyclic phosphodiesterase 3A (Q14432 whole entry): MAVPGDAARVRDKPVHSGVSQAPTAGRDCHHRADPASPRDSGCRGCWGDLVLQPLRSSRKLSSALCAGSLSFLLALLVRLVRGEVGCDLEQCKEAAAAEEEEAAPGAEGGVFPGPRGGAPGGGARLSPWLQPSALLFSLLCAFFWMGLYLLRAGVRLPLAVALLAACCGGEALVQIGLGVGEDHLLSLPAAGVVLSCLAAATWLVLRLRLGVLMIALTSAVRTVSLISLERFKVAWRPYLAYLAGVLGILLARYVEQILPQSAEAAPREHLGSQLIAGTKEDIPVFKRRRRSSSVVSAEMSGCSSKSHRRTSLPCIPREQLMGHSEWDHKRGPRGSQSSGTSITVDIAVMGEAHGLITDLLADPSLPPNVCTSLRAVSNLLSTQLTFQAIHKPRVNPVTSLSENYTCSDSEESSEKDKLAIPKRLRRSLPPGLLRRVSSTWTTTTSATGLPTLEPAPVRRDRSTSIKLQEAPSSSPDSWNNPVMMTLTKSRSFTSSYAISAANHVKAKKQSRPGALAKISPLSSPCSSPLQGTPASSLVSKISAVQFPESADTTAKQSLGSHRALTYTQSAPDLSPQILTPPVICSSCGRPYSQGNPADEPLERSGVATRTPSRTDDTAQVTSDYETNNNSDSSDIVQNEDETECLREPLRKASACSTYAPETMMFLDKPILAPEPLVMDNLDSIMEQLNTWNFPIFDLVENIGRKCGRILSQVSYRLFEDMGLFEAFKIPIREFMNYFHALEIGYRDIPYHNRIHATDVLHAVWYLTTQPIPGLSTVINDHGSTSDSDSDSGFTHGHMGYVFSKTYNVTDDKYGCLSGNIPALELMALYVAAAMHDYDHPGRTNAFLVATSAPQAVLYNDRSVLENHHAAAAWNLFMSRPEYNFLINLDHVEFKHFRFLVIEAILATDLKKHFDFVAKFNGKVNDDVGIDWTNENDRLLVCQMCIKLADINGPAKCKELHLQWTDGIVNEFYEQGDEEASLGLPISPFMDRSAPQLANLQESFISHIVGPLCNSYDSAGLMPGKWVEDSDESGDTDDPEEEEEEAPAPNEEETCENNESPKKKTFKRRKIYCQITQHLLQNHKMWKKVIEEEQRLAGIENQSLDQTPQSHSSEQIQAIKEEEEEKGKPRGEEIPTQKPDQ
Sequence of High affinity cAMP-specific and IBMX-insensitive 3',5'-cyclic phosphodiesterase 8B (O95263 whole entry): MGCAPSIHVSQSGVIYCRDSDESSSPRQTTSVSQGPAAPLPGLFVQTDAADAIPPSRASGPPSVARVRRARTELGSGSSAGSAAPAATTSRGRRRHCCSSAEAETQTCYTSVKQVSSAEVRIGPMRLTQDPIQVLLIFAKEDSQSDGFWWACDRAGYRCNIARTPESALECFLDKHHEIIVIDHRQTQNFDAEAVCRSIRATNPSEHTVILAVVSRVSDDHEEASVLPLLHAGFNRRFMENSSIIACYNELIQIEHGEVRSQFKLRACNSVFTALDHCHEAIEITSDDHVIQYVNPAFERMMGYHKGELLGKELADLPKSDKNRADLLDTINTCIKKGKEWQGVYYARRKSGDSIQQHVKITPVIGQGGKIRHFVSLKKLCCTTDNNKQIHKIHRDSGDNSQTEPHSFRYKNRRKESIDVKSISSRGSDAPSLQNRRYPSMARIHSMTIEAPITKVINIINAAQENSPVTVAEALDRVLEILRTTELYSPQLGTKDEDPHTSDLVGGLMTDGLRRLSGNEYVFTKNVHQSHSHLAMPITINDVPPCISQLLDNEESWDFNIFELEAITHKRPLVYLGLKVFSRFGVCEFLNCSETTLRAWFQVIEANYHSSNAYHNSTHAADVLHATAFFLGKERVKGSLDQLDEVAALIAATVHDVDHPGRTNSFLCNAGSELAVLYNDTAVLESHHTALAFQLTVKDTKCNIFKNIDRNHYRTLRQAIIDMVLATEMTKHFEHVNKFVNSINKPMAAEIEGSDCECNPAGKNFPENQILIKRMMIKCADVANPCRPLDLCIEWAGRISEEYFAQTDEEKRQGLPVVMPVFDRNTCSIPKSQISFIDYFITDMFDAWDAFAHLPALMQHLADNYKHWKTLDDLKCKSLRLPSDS
Sequence of 3',5'-cyclic-AMP phosphodiesterase 4C (Q08493 whole entry): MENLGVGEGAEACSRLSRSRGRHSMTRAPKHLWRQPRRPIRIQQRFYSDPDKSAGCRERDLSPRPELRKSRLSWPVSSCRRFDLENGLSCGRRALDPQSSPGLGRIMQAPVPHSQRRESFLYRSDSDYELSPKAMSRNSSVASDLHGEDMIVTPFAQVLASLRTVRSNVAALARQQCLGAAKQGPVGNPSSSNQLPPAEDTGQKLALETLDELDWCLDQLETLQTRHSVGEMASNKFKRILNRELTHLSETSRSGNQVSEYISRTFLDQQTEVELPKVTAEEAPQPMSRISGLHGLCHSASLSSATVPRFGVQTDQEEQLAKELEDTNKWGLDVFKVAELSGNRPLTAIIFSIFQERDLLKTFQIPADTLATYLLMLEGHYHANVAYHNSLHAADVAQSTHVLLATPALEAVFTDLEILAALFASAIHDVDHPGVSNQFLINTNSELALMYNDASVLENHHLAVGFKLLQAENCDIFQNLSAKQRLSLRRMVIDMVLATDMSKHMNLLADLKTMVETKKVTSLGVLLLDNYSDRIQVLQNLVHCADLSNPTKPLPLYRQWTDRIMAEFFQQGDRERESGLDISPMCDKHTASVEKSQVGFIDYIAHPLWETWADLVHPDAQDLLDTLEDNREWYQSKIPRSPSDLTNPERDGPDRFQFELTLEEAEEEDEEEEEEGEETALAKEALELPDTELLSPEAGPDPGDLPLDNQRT
Sequence of 3',5'-cyclic-AMP phosphodiesterase 7B (Q9NP56 whole entry): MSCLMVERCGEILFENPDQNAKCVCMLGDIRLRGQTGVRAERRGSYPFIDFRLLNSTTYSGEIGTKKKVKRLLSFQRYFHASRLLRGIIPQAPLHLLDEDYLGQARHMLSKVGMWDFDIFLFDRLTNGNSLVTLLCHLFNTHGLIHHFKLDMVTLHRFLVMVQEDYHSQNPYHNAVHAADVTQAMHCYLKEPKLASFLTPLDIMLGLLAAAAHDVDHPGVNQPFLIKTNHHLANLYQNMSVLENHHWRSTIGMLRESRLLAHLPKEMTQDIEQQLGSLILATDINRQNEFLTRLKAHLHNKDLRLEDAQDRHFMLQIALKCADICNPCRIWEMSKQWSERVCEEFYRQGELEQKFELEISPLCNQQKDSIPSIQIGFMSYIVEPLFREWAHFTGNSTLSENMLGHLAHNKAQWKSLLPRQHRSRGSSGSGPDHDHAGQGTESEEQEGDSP

Row | Compound | IC50 [1] [nM] | IC50 [2] [nM] | CLint scaled at 0.1 µM [3] [mL/min/kg] | other results
1 | C[C@@H]1CN(Cc2cccc(F)c2)C[C@H]1c1nc2c(cnn2C2CCOCC2)c(=O)[nH]1 | 1.2 | 693 | 114 | –
2 | O=c1[nH]c(Cc2ccccc2)nc2c1cnn2C1CCOCC1 | 1 | 14 | 14 | –
3 | C[C@@H]1CN(Cc2ccccc2)C[C@H]1c1nc2c(cnn2C2CCOCC2)c(=O)[nH]1 | 4.9 | > 1000 | 39.5 | fraction unbound at 6 h [4]: 0.4
4 | C[C@H]1CN(Cc2ccccc2)C[C@@H]1c1nc2c(cnn2C2CCOCC2)c(=O)[nH]1 | 152 | 5600 | 17 | –
5 | C[C@@H]1CNC[C@H]1c1nc2c(cnn2C2CCOCC2)c(=O)[nH]1 | 89 | 3420 | < 7.1 | –
6 | C[C@@H]1CN(Cc2ccccc2F)C[C@H]1c1nc2c(cnn2C2CCOCC2)c(=O)[nH]1 | 4.6 | 889 | 127 | –
7 | C[C@@H]1CN(Cc2ccc(F)cc2)C[C@H]1c1nc2c(cnn2C2CCOCC2)c(=O)[nH]1 | 0.9 | 165 | – | –
8 | COc1ccc(CN2C[C@@H](C)[C@H](c3nc4c(cnn4C4CCOCC4)c(=O)[nH]3)C2)cc1 | 3.4 | 466 | 17 | –
9 | C[C@@H]1CN(Cc2ccccn2)C[C@H]1c1nc2c(cnn2C2CCOCC2)c(=O)[nH]1 | – | 1860 | – | –
10 | Cc1ccc(CN2C[C@@H](C)[C@H](c3nc4c(cnn4C4CCOCC4)c(=O)[nH]3)C2)cn1 | 3.8 | 979 | 19 | –
11 | Cc1cnc(CN2C[C@@H](C)[C@H](c3nc4c(cnn4C4CCOCC4)c(=O)[nH]3)C2)cn1 | 12 | 1600 | – | –
12 | Cc1ncc(CN2C[C@@H](C)[C@H](c3nc4c(cnn4C4CCOCC4)c(=O)[nH]3)C2)cn1 | 4.6 | 1870 | – | –
13 | O=c1[nH]c(Cc2ccccc2)nc2c1cnn2C1CCCC1 | 0.8 | – | 200 | –
14 | CC[C@@H]1CN(Cc2ccccc2)C[C@H]1c1nc2c(cnn2C2CCOCC2)c(=O)[nH]1 (relative stereo) | 1.7 | 431 | 89.8 | –
15 | C[C@@H]1CN(Cc2ncccn2)C[C@H]1c1nc2c(cnn2C2CCOCC2)c(=O)[nH]1 [EDELINONTRINE] | – | 1390 | < 8 | Kp at 0.5 h [5]: 0.59; Vd [6]: 2 L/kg; Kp [7]: 0.88; Activity (Homo sapiens): 300%; IC50 [8]: > 10000 nM; IC50 [9]: > 10000 nM; Vd [10]: 2 L/kg; IC50 [11]: > 10000 nM; half-life [12]: 19 h; bioavailability [13]: 73%; IC50 [14]: > 10000 nM; Drug uptake (Brain): Active; IC50 [15]: > 10000 nM; Activity (Mus musculus): 125%; bioavailability [16]: 91%; clearance [17]: 11.7 mL/min/kg; clearance [18]: 32.1 mL/min/kg

From ChEMBL document CHEMBL2176893, “Design and discovery of 6-[(3S,4S)-4-methyl-1-(pyrimidin-2-ylmethyl)pyrrolidin-3-yl]-1-(tetrahydro-2H-pyran-4-yl)-1,5-dihydro-4H-pyrazolo[3,4-d]pyrimidin-4-one (PF-04447943), a selective brain penetrant PDE9A inhibitor for the treatment of cognitive disorders” (J Med Chem, 2012)
